Here are results for 1 compound from ChEMBL document CHEMBL2321868, “The discovery of novel potent trans-3,4-disubstituted pyrrolidine inhibitors of the human aspartic protease renin from in silico three-dimensional (3D) pharmacophore searches” (J Med Chem, 2013).

A short description of series [1]: Cmax in jugular vein cannulated Sprague-Dawley rat at 6 mg/kg, po by HPLC-MS analysis. Type of series: ADME, organism-based. On the set-up: dose 6 mg/kg, route oral. The note with it: in vivo. The method in brief:
(§1)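 Cannulated, fed Sprague–Dawley rats were given 2 mg/kg intravenously and 6 mg/kg orally. Oral bioavailability came from the two routes. t1/2, plasma clearance and Vdss were estimated. Oral Cmax and AUC were taken over 0–24 h.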

Series [2] has as its target T1, Cathepsin E (Homo sapiens, UniProt P14091).
T1 sequence (P14091 whole entry): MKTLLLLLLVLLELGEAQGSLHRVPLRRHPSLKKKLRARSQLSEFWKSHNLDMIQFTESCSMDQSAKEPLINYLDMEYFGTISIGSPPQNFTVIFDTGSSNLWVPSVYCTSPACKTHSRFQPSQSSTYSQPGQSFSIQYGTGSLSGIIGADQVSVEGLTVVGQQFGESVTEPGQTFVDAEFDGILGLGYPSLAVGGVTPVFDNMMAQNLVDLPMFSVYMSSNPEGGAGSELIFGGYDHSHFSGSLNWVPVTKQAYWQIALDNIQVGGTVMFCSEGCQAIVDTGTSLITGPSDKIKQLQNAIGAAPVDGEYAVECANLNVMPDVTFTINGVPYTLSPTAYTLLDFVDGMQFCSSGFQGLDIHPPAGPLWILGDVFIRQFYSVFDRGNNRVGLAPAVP
The series is described as follows: Inhibition of human recombinant cathepsin-E expressed in Escherichia coli using Ac- E-D(EDANS)-KPILFFRLG-K(Dabcyl)-E-Amid as substrate incubated for 1 hr prior to substrate addition measured after 1 hr by FRET-based enzymatic assay.

Series [3] is described as follows: Inhibition of human recombinant pepsin A expressed in Escherichia coli using Dabcyl-E-R-Nle-F-L-S-F-P-EDANS as substrate incubated for 1 hr prior to substrate addition measured after 1 hr by FRET-based enzymatic assay.
Series [4] has as its target T2, 5-hydroxytryptamine receptor 1A (Homo sapiens, UniProt P08908).
T2 sequence (P08908 whole entry): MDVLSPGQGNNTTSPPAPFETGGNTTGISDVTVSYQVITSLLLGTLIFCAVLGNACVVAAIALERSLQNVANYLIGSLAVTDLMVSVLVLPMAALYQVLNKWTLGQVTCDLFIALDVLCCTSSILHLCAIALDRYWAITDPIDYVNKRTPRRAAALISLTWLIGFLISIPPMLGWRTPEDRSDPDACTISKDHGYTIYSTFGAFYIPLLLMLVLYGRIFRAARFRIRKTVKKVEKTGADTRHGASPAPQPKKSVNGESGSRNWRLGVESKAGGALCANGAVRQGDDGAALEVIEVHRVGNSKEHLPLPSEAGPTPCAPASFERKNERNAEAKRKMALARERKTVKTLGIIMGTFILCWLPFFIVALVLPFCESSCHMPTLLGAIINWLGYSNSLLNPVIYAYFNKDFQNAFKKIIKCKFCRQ
The series is described as follows: Inhibition of 5-HT1A (unknown origin).

In series [5] the target is T3, Beta-secretase 2 (Homo sapiens, UniProt Q9Y5Z0).
T3 sequence (Q9Y5Z0 whole entry): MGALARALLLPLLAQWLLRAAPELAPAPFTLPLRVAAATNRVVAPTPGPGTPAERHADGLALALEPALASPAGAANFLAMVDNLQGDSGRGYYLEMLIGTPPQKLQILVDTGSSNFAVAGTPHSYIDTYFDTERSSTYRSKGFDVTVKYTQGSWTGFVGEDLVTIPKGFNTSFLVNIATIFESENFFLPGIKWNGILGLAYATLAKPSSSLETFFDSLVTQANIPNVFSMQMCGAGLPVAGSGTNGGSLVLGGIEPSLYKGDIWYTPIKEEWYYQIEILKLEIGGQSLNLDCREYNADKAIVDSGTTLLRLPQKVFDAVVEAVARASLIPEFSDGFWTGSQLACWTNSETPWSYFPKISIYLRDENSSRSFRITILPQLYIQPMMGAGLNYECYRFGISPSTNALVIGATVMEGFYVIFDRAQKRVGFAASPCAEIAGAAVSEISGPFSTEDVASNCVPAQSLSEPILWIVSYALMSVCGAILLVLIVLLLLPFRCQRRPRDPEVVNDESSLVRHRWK
The series is described as follows: Inhibition of human recombinant BACE-2 expressed in baculovirus-infected insect sf9 cells using RE( EDANS)-EVNLDAEF-K(DABSYL)-R as substrate incubated for 1 hr prior to substrate addition measured after 1 hr by FRET-based enzymatic assay.

Series [6] deals with Rattus norvegicus. The series is described as follows: Antihypertensive activity in double transgenic rat overexpressing human renin and angiotensinogen assessed as reduction in mean arterial pressure at 6 to 30 mg/kg, po after 12 hrs. Type of series: functional, organism-based. The note with it: Artery. The method in brief: (§2)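 Double-transgenic rats overexpressing human renin and human angiotensinogen, with telemetry. Each received a single oral dose of 6 or 30 mg/kg. The read-out was mean arterial pressure, reported as the peak change from dosing.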

The nature of series [7]: Plasma clearance in Sprague-Dawley rat at 2 mg/kg, iv by HPLC-MS analysis. On the set-up: dose 2 mg/kg, route intravenous. Format: ADME, organism-based. In outline: as §1
Series [8] deals with Rattus norvegicus. The series is described as follows: Antihypertensive activity in po dosed double transgenic rat overexpressing human renin and human angiotensinogen assessed as reduction in mean arterial pressure. Type of series: functional, organism-based. The following applies: Artery. The method in brief:
as §2

For series [9], the target named is 5-hydroxytryptamine receptor 2A (Homo sapiens, UniProt P28223). The series is described as follows: Inhibition of 5-HT2A (unknown origin).
5-hydroxytryptamine receptor 2A, sequence (P28223 whole entry): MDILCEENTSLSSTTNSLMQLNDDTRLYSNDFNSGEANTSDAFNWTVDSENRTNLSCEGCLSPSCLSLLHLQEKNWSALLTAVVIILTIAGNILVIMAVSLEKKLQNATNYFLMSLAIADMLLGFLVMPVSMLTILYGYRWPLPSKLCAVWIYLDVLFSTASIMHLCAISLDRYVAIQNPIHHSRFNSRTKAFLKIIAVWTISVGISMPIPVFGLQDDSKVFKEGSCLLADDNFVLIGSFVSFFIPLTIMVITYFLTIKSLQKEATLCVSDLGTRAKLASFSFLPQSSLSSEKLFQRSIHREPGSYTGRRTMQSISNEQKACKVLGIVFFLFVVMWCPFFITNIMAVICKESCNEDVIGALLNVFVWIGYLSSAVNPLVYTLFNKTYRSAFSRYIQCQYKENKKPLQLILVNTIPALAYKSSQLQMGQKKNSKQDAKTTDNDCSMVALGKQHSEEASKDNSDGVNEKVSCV
Series [10] concerns the target T4, Gastricsin (Homo sapiens, UniProt P20142).
T4 sequence (P20142 whole entry): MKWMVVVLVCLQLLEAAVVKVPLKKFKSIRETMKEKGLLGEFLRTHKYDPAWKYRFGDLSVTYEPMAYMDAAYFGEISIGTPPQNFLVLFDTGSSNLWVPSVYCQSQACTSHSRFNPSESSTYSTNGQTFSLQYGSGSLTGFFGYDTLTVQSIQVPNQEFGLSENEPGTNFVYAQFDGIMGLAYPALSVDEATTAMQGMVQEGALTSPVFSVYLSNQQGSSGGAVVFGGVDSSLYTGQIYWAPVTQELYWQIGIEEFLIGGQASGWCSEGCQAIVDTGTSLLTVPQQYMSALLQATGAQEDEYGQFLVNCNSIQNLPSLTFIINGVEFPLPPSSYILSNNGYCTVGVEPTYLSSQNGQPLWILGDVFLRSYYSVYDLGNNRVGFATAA
The series is described as follows: Inhibition of human recombinant pepsin C expressed in Escherichia coli using Dabcyl-E-R-Nle-F-L-S-F-P-EDANS as substrate incubated for 1 hr prior to substrate addition measured after 1 hr by FRET-based enzymatic assay.

Active and inactive are the calls of the source. The rule behind the calls is not given here.

As to `COCCCOc1cc(C(=O)N(C[C@@H]2CNC[C@H]2Cc2ccccc2)C(C)C)ccc1OC.Cl`, the Cmax in series [1] turned out to be 1310 nM. Also, the IC50 in [2] was greater than 30 µM; in series [3], greater than 30 µM; in [4], greater than 1 µM; in series [5] it was greater than 30 µM; in [9], greater than 1 µM; in [10], greater than 30 µM. Besides, the outcome in series [6] was Active. In addition, the clearance in series [7] is 25 mL/min/kg. In addition, the Activity result in series [8] was “Dose-dependent effect”.
